Data as given in article PMC8884033 (Journal of medicinal chemistry, 2021).
Each block holds one compound with its values, some of them ahead of it.

Key:
recombinant human GALK1 [1] = molecular target: T1, recombinant human GALK1 (Homo sapiens, UniProt P51570); assay: GALK1 biochemical assay; conditions: for fold improvement in potency compared to compound 2: ratio of GALK1 IC50 vs 2
[2] = Parallel artificial membrane permeability assay; assay type: in vitro ADME; conditions: pH 7.4
Summary of the method: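 Stirred double-sink PAMPA with a lipid/dodecane membrane designed to model GI passive permeability. Donor and acceptor both at pH 7.4. Test compound from 10 mM DMSO stock, diluted to 0.05 mM in pH 7.4 buffer (0.5% DMSO final). Permeation ran 30 min at room temperature with donor stirring. Donor and acceptor concentrations read by UV plate reader.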

mouse recombinant GALK1 [3] = molecular target: T2, mouse recombinant GALK1 (Mus musculus, UniProt Q9R0N0); assay: GALK1 biochemical assay, mouse enzyme
T2 sequence (Q9R0N0 whole entry): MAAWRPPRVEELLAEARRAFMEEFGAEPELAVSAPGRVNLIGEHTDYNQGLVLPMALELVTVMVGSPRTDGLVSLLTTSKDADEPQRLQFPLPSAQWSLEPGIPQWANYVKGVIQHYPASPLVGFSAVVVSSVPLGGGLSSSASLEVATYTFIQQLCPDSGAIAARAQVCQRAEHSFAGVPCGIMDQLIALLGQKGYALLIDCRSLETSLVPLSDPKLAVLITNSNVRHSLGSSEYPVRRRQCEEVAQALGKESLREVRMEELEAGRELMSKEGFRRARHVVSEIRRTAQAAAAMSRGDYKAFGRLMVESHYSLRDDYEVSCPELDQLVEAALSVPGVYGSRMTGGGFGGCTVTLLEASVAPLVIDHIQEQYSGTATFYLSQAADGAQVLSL

GALK2 = conditions: cited from earlier work
mouse recombinant GALK1 [4] = molecular target: T2, mouse recombinant GALK1; conditions: read-out: IC50 against mouse recombinant GALK1; previously reported lead; cited from earlier work
[5] = system: Fibroblasts derived from GALT-deficient patients; conditions: primary fibroblast cells from patients with classic galactosemia; cited from earlier work
other kinases = assay: KINOMEScan screen; assay type: binding; conditions: KINOMEScan at 10 μM
recombinant human GALK1 [6] = molecular target: T1, recombinant human GALK1; conditions: read-out: IC50 against human recombinant GALK1; previously reported lead; cited from earlier work
[7] = system: Fibroblasts derived from GALT-deficient patients; assay: Cellular Gal-1P accumulation assay after galactose challenge; assay type: cell-based, human; conditions: at 3 μM, patient fibroblasts
Summary of the method: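 GALT-deficient patient fibroblasts kept in galactose-free DMEM with 10% FBS. Inhibitor added at set concentrations for 2 to 4 h at 37 °C. Galactose then added to 0.05% for a 4 h challenge. Cells PBS-washed twice and lysed in ice-cold hypotonic buffer (25 mM Tris-HCl pH 7.4, 25 mM NaCl, 0.5 mM EDTA, protease inhibitors). Lysate needle-sheared, then spun 16,000g for 20 min at 4 °C. Gal-1P measured by alkaline phosphatase-coupled method and normalized to protein.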

[8] = Human liver microsome stability; assay type: in vitro ADME; conditions: liver microsomes, pH 7.4
[9] = Mouse pharmacokinetic studies; assay type: in vivo, CD1 mice
Summary of the method: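 Fed CD1 mice, 6–8 weeks old, ~25–30 g. Given single IP (50 mpk), PO (30 mpk) or IV doses as solutions in 5% NMP/25% PEG 300/70% of 15% w/w Kolliphor HS 15 in water (5, 3 and 0.6 mg/mL for IP, PO and IV). Heart-puncture blood taken into heparin-Na from 3 mice per time, 5 min–24 h. Plasma analysed by LC/MS/MS. Once-daily cageside observations.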

[10] = male, CD1, mouse, plasma, iv, 3 mg/kg

T1 sequence (P51570 whole entry): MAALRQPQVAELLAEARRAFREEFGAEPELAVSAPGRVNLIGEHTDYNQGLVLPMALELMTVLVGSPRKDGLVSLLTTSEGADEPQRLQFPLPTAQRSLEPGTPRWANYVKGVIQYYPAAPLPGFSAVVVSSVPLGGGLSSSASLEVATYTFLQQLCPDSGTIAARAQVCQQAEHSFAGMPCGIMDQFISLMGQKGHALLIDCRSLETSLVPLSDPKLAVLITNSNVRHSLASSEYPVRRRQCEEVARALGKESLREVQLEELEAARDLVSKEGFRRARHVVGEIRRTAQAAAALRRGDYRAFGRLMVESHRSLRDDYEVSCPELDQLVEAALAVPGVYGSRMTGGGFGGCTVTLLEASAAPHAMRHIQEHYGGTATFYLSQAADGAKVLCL

PAMPA [2]: 773 10^−6 cm/s
mouse GALK1 inhibition (mouse recombinant GALK1 [3]): submicromolar
fold more potent than the (S)-enantiomer (recombinant human GALK1 [1]; (R) vs (S) enantiomer at C4): 18 fold
SMILES: CCn1cc(CNC(=O)C2=C(C)NC(Nc3nc4ccc(F)c(N)c4o3)=N[C@H]2c2ccc(C)cc2Cl)cn1 [Compound (R)-70, (R)-2-((7-Amino-6-fluorobenzo[d]oxazol-2-yl)amino)-4-(2-chloro-4-methylphenyl)-N-((1-ethyl-1H-pyrazol-4-yl)methyl)-6-methyl-1,4-dihydropyrimidine-5-carboxamide]

PAMPA [2]: 632 10^−6 cm/s
SMILES: CCn1cc(CNC(=O)C2=C(C)NC(Nc3nc4cccc(N)c4o3)=NC2c2ccc(C)cc2Cl)cn1 (centres unmarked) [Compound 69, 2-((7-Aminobenzo[d]oxazol-2-yl)amino)-4-(2-chloro-4-methylphenyl)-6-methyl-N-((1-ethyl-1H-pyrazol-4-yl)methyl)-1,4-dihydropyrimidine-5-carboxamide]

PAMPA [2]: 410 10^−6 cm/s
mouse GALK1 inhibition (mouse recombinant GALK1 [3]): submicromolar
fold improvement in GALK1 inhibition over 69 (recombinant human GALK1 [1]; 6′-F vs des-fluoro 69): 4 fold
SMILES: CCn1cc(CNC(=O)C2=C(C)NC(Nc3nc4ccc(F)c(N)c4o3)=NC2c2ccc(C)cc2Cl)cn1 (centres unmarked) [Compound 70, 2-((7-Amino-6-fluorobenzo[d]oxazol-2-yl)amino)-4-(2-chloro-4-methylphenyl)-N-((1-ethyl-1H-pyrazol-4-yl)methyl)-6-methyl-1,4-dihydropyrimidine-5-carboxamide]

PAMPA [2]: 485 10^−6 cm/s
half-life at 1 μM [8]: 47 min
mouse GALK1 inhibition (mouse recombinant GALK1 [3]): submicromolar
time up to which plasma concentrations stay above 1 μM ([9]; IP, single 50 mg/kg dose): ~ 7 h
time after which compound levels are below LLQ ([9]; IV, 3 mpk, plasma): 2 h
clearance at 24 h [9, 10]: 19.9 mL/min/kg
half-life [9, 10]: ~24 min
SMILES: CC1=C(C(=O)NCc2cnn(C)c2)C(c2ccc(C)cc2Cl)N=C(Nc2nc3ccc(F)c(N)c3o2)N1 (centres unmarked) [Compound 68, 2-((7-Amino-6-fluorobenzo[d]oxazol-2-yl)amino)-4-(2-chloro-4-methylphenyl)-6-methyl-N-((1-methyl-1H-pyrazol-4-yl)methyl)-1,4-dihydropyrimidine-5-carboxamide]
gal-1P/protein levels [7]: ~ 50 % of control

PAMPA [2]: 661 10^−6 cm/s
SMILES: CC1=C(C(=O)NCc2cnn(C)c2)[C@H](c2ccc(C)cc2Cl)N=C(Nc2nc3cccc(N)c3o2)N1 [Compound (R)-67, (R)-2-((7-Aminobenzo[d]oxazol-2-yl)amino)-4-(2-chloro-4-methylphenyl)-6-methyl-N-((1-methyl-1H-pyrazol-4-yl)methyl)-1,4-dihydropyrimidine-5-carboxamide]

PAMPA [2]: 407 10^−6 cm/s
SMILES: CCn1cc(CNC(=O)C2=C(C)NC(Nc3nc4ccc(F)c(N)c4o3)=N[C@@H]2c2ccc(C)cc2Cl)cn1 [Compound (S)-70, (S)-2-((7-Amino-6-fluorobenzo[d]oxazol-2-yl)amino)-4-(2-chloro-4-methylphenyl)-N-((1-ethyl-1H-pyrazol-4-yl)methyl)-6-methyl-1,4-dihydropyrimidine-5-carboxamide]

The remaining lines, values behind:

SMILES: CC1=C(C(=O)NCc2ccc(C(=O)O)cc2)C(c2ccccc2Cl)N=C(Nc2nc3ccccc3o2)N1 (centres unmarked) [Compound 25, 4-((2-(Benzo[d]oxazol-2-ylamino)-4-(2-chlorophenyl)-6-methyl-1,4-dihydropyrimidine-5-carboxamido)methyl)benzoic Acid]
fold better than 24 (recombinant human GALK1 [1]; GALK1 IC50 vs 24): 2 fold

SMILES: CC1=C(C(=O)Nc2cc(C(=O)O)ccn2)C(c2ccccc2Cl)N=C(Nc2nc3ccc(F)cc3o2)N1 (centres unmarked) [Compound 38, 2-(4-(2-Chlorophenyl)-2-((6-fluorobenzo[d]oxazol-2-yl)amino)-6-methyl-1,4-dihydropyrimidine-5-carboxamido)isonicotinic Acid]
biochemical potency against GALK1 (recombinant human GALK1 [1]): submicromolar

SMILES: CC1=C(C(=O)NCc2cnn(C)c2)C(c2ccccc2Cl)N=C(Nc2nc3ccccc3o2)N1 (centres unmarked) [Compound 33, 2-(Benzo[d]oxazol-2-ylamino)-4-(2-chlorophenyl)-6-methyl-N-((1-methyl-1H-pyrazol-4-yl)methyl)-1,4-dihydropyrimidine-5-carboxamide]
fold improvement in potency compared to compound 2 (recombinant human GALK1 [1]): 7–9 fold

SMILES: CC1=C(C(=O)Nc2ccc(C(=O)O)cc2)C(c2ccccc2Cl)N=C(Nc2nc3ccccc3o2)N1 (centres unmarked) [Compound 16, 4-(2-(Benzo[d]oxazol-2-ylamino)-4-(2-chlorophenyl)-6-methyl-1,4-dihydropyrimidine-5-carboxamido)benzoic Acid]
fold improvement in potency compared to compound 2 (recombinant human GALK1 [1]): > 5 fold

SMILES: CC1=C(C(=O)Nc2cc(C(=O)O)ccn2)C(c2ccccc2Cl)N=C(Nc2nc3cccc(N)c3o2)N1 (centres unmarked) [Compound 53, 2-(2-((7-Aminobenzo[d]oxazol-2-yl)amino)-4-(2-chlorophenyl)-6-methyl-1,4-dihydropyrimidine-5-carboxamido)isonicotinic Acid]
biochemical potency against GALK1 (recombinant human GALK1 [1]): submicromolar
fold potency improvement over 35 (recombinant human GALK1 [1]; ratio of GALK1 IC50 vs 35): 5 fold

SMILES: CC1=C(C(=O)Nc2cc(C(=O)O)ccn2)C(c2ccccc2Cl)N=C(Nc2nc3ccccc3o2)N1 (centres unmarked) [Compound 35, 2-(2-(Benzo[d]oxazol-2-ylamino)-4-(2-chlorophenyl)-6-methyl-1,4-dihydropyrimidine-5-carboxamido)isonicotinic Acid]
fold improvement in potency compared to compound 2 (recombinant human GALK1 [1]): 10 fold

SMILES: CC1=C(C(=O)NCc2cn(C)cn2)C(c2ccccc2Cl)N=C(Nc2nc3ccccc3o2)N1 (centres unmarked) [Compound 32, 2-(Benzo[d]oxazol-2-ylamino)-4-(2-chlorophenyl)-6-methyl-N-((1-methyl-1H-imidazol-4-yl)methyl)-1,4-dihydropyrimidine-5-carboxamide]
fold improvement in potency compared to compound 2 (recombinant human GALK1 [1]): 7–9 fold

SMILES: O=C1CCCC2=C1C(c1[nH]ncc1Cl)N=C(Nc1nc3ccccc3o1)N2 (centres unmarked) [Compound 1]
activity against GALK2 (GALK2): inactive
IC50 (mouse recombinant GALK1 [4]): 13.7 µM
effect on gal-1P levels [5]: lowered gal-1P levels
cross-reactivity against other kinases (other kinases): negligible cross-reactivity
IC50 (recombinant human GALK1 [6]): 7.69 µM

SMILES: CC1=C(C(=O)Nc2cccc(C(=O)O)c2)C(c2ccccc2Cl)N=C(Nc2nc3ccccc3o2)N1 (centres unmarked) [Compound 15, 3-(2-(Benzo[d]oxazol-2-ylamino)-4-(2-chlorophenyl)-6-methyl-1,4-dihydropyrimidine-5-carboxamido)benzoic Acid]
fold improvement in potency compared to compound 2 (recombinant human GALK1 [1]): > 5 fold

SMILES: CC1=C(C(=O)NCc2cnn(C)c2)C(c2ccc(C)cc2Cl)N=C(Nc2nc3cccc(N)c3o2)N1 (centres unmarked) [Compound 67, 2-((7-aminobenzo[d]oxazol-2-yl)amino)-4-(2-chloro-4-methylphenyl)-6-methyl-N-((1-methyl-1H-pyrazol-4-yl)methyl)-1,4-dihydropyrimidine-5-carboxamide]
Papp at 30 min, 0.05 mM ([2]; PAMPA): 315 ×10⁻⁶ cm/s
